# Source: PubChem BioAssay
# SENP1 FRET inh = human SENP1 catalytic domain inhibitors, primary screen, biochemical, FRET, uHTS. inhibition, % at 10 µM. 360,000 tested, 0.21% active. recombinant SENP1 catalytic domain, CyPet-SUMO1-YPet FRET cleavage. Sentrin-specific protease 1 (Homo sapiens), Q9P0U3. AID 624204, 2012;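 active = inhibition at least 30% at 10 µM, raw YFP signal under a set limit, fluorescence ratio 0.5 to 1.5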;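 note: 0% = enzyme with DMSO and 100% = no enzyme wells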
#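 Test system: hSENP1 catalytic domain, recombinant; Amount: 20 pM final SENP1 enzyme; Medium: Tris pH 8 buffer plus EDTA, NaCl, BME, BSA, NP40, catalase; Schedule: 50 min enzyme reaction, room temperature, light-protected; Technique: FRET fluorescence in CFP and YFP emission channels; Controls: no-enzyme wells low, DMSO-plus-enzyme wells high control.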
# UCH37 DUB inh = inhibitors of human UCH37 deubiquitinase, primary screen, biochemical, Ub-AMC cleavage, fluorescence; inhibition, % (concentration not given with the values); 330,000 tested, 0.33% active; AID 588478, 2011; purified proteasome/UCH37; Ubiquitin carboxyl-terminal hydrolase isozyme L5 (Homo sapiens), Q9Y5K5;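 active = mean inhibition over replicate wells above about 20%, limit read from the data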;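 note: 0% = compound-free wells with enzyme and 100% = wells lacking proteasome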
#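 assay system = human UCH37 enzyme supplied as purified proteasome complex | amount = proteasome at 0.15 nM in the dispensed enzyme solution | schedule = 30 min compound-proteasome preincubation then 25 min substrate reaction, room temperature | measured by = fluorescence, ex 355 nm, em 460 nm | benchmarks = no-proteasome wells (full inhibition) and compound-free wells (no inhibition)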
# NR3A LBD binder = binders of NR3A ligand-binding domain, primary screen, biophysical, differential scanning fluorimetry, uHTS; 340,000 tested, 2.5% active; Glutamate receptor ionotropic, NMDA 3A (GRIN3A) ligand-binding domain; Tm shift relative to glycine control, % at 25 µM; AID 1259313, 2017; NR3A LBD differential scanning fluorimetry, Tm shift; 0% = protein alone, 100% = glycine-bound protein;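 active = melting temperature shift of at least 10% of the positive control shift, at one fixed dose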
# ATG4B inh = ATG4B protease inhibitors, primary screen, biochemical, fluorescence, uHTS; inhibition, % at 8.33 µM; ATG4B cleavage of LC3-PLA2, NBD-HPC fluorescence, 1 h; AID 504462, 2011; Cysteine protease ATG4B (Homo sapiens), Q9Y4P1; 340,000 tested, 0.51% active; in the data active = inhibition above about 40%
# Target sequence (Q9Y4P1 whole entry, looked up): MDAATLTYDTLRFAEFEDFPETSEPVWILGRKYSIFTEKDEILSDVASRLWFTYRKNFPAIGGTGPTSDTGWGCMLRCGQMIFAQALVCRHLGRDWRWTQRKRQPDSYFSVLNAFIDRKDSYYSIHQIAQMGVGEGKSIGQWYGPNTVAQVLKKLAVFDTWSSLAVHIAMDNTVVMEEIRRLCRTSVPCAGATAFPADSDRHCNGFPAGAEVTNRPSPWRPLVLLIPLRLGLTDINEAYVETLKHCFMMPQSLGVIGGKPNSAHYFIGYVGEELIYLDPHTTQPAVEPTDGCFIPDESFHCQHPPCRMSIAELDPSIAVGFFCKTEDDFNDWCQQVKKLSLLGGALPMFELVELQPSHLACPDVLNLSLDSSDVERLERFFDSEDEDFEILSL
# NadD inh = inhibitors of S. aureus NadD, primary screen, biochemical, colorimetric, uHTS; Nicotinate-nucleotide adenylyltransferase NadD (Staphylococcus aureus N315); 360,000 tested, 0.78% active; purified NadD enzyme, colorimetric absorbance read-out; AID 602399, 2012; inhibition, % at 20 µM; in the data active = inhibition above about 26%
# * hit, by the source's call; i = inactive; . = not tested or not shown. A selection: hits, their analogues and other compounds. The true share with any hit is near 3.6%.
SMILES,SENP1 FRET inh,UCH37 DUB inh,NR3A LBD binder,ATG4B inh,NadD inh
Cc1[nH]c2ccccc2c1C(=O)/C=C\c1ccccc1Cl,1,2,11*,3,-13
CCOC(=O)c1c(C)cccc1OCC(N)=O,2,2,25*,3,-3
S=C(Nc1ccc(Cl)c(Cl)c1)N1CCN(c2ccccn2)CC1,3,0,11*,2,7
CCOc1cc(/C=C2\C(=O)ON=C2c2ccccc2)cc(Br)c1O,9,3,.,9,-3
O=C(NCc1ccccn1)Nc1cccc(Cl)c1,-2,0,2,-1,3
Cn1cccc1C=NNC(=O)C(O)c1ccccc1 (stereo not given),.,8,.,.,.
Cc1ccc(NC2=C(N3CCCCC3)C(=O)c3ccccc3C2=O)cc1,-108,23*,0,-4,-4
CC(C)[C@H](NC(=O)c1ccco1)C(=O)OCC(=O)c1ccc2c(c1)NC(=O)CO2,2,3,11*,-5,3
O=C(Nc1ccc(N2C(=O)C3C4C=CC(C4)C3C2=O)cc1)Nc1nnc(C(F)(F)F)s1 (stereo not given),1,-1,20*,-7,-2
COc1ccc2nc(C(F)(F)C(F)(F)F)c(C#N)c(N)c2c1,3,1,22*,7,-5
Cc1cccc(NCC(=O)N/N=C/c2cccc(Br)c2)c1,0,.,-20,7,-9
CC(CC(=O)c1ccccc1)=NNC(=O)CC#N,.,1,.,.,.
Cc1cc(C)c(C)c(C(=O)CSc2nnc(-c3ccc4[nH]c(C)c(C)c4c3)o2)c1C,-5,-3,4,-17,25
COc1ccc(C=NN2CCN(c3ccccc3OC)CC2)cc1Br,.,6,.,.,.
COc1ccc(C)cc1N(C(=O)COc1cccc(F)c1)c1nc2ccccc2s1,0,1,0,-16,4
COc1cc(NC(=O)c2cc3ccccc3cc2O)c(OC)cc1Cl,-25,-203,33*,24,21
COc1cc2c(cc1OC)C1(Nc3c-2c(-c2ccccc2)nn3-c2ccccc2)C(=O)Nc2ccccc21 (stereo not given),11,-2,-2,-18,40*
Cc1cccn2c(=O)c3cc(C#N)c(=O)n(Cc4cccnc4)c3nc12,-21,i,19*,-1,-1
Cc1ccc(C(=O)Nc2cc(Cl)ccc2N2CCCCC2)s1,0,0,22*,-3,2
CCOC(=O)c1c(NC(=O)c2ccc(Cl)cc2)csc1C,1,0,18*,1,5
COc1ccc(C2CC(c3ccccc3C(F)(F)F)=NN2c2ccc(S(N)(=O)=O)cc2)cc1 (stereo not given),-27,i,18*,2,12
Cc1cc(C)nc(SCC(=O)NN=Cc2cc(C)n(-c3ccccc3C)c2C)n1,.,1,.,.,.
Cc1cc(C(=O)ON=C(N)c2ccc(C(C)(C)C)cc2)no1,.,3,.,.,.
O=C(O)c1cnn(-c2nc(-c3ccc(Cl)cc3)cs2)c1C(F)(F)F,1,-12,28*,-1,-12
c1ccc(Nc2ccc(-n3ccnc3)nn2)cc1,-1,5,-6,-8,-5
SMILES,SENP1 FRET inh,UCH37 DUB inh,NR3A LBD binder,ATG4B inh,NadD inh
CCOc1ccc(N2C(=O)CC(N3CCN(C(=O)CN4CCCC4)CC3)C2=O)cc1 (stereo not given),1,1,0,6,1
O=C(Nc1ccc2ccccc2c1)c1ccc(NS(=O)(=O)c2ccc(Br)s2)cc1,-11,-3,21*,-1,23
O=C(N/N=C/c1cccnc1)c1ccc(NC(=O)c2cccc(Cl)c2)cc1,-4,.,12*,3,-2
COc1ccc(CC(=O)NN=C(C)c2cccc(NC(=O)C3CC3)c2)cc1,.,2,.,.,.
O=[N+]([O-])c1cc([N+](=O)[O-])c2n[nH]c(-c3ccccc3)c2c1,6,.,-2,11,-1
O=C(O)C1C2C=CC3(CN(c4cccc(C(F)(F)F)c4)C(=O)C13)O2 (stereo not given),-1,3,11*,5,-3
COc1cccc(Nc2nc(N)nc(-c3oc4ccccc4c3C)n2)c1,1,-9,17*,-3,6
CC(=O)N1CCN(c2ccc(C(N)=O)cc2[N+](=O)[O-])CC1,2,1,1,-22,1
